ChEMBL document CHEMBL4190397, “Design and Synthesis of Novel and Selective Glycine Transporter-1 (GlyT1) Inhibitors with Memory Enhancing Properties” (J Med Chem, 2018)

Assays:
[1] = target: T1, Sodium- and chloride-dependent glycine transporter 1 (Rattus norvegicus, UniProt P28572); experiment: Inhibition of GlyT1 in primary rat cortical neurons assessed as reduction in [14C]glycine uptake after 2 hrs by microbeta scintillation counting method
T1 sequence (P28572 whole entry): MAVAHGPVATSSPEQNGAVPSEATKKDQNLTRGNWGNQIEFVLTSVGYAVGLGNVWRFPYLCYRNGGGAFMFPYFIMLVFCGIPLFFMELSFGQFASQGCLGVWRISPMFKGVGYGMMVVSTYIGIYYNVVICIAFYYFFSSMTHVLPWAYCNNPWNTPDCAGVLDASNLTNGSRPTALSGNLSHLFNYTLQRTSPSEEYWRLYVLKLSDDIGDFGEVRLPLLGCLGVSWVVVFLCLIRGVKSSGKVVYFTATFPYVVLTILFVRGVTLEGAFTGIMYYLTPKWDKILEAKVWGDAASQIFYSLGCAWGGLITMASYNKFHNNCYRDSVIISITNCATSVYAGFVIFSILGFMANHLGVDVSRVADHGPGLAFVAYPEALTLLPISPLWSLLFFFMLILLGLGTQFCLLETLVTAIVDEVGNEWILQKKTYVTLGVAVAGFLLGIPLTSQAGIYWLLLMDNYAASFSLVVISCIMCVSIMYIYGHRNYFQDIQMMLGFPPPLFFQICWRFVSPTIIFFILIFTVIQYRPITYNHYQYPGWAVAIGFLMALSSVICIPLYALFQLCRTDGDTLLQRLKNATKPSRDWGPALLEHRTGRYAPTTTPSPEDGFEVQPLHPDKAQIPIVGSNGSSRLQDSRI

[2] = Intrinsic clearance in rat liver microsomes at 1 uM assessed per mg protein at 37 degC up to 30 mins in presence of NADPH by HPLC-MS analysis; type: ADME, microsome; conditions: read-out: CLH
[3] = Apparent permeability from basolateral to apical side in MDCK-MDR1 cells monolayer at 5 uM after 60 mins by LC-MS/MS analysis; conditions: dog
[4] = Plasma concentration in Sprague-Dawley rat at 10 mg/kg, po after 90 mins by LC-MS/MS analysis; type: ADME, organism-based
How it was run: (§1)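 Male SD rats (n=5) given a single oral dose of 10 mg/kg in NMP/PEG400/water (10:50:40). Plasma, total brain and CSF compound concentrations measured 90 min after dosing.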

[5] = Drug uptake in Sprague-Dawley rat brain at 10 mg/kg, po after 90 mins by LC-MS/MS analysis; type: ADME, organism-based; conditions: read-out: Drug uptake; how it was run: as §1
[6] = Drug uptake in Sprague-Dawley rat CSF at 10 mg/kg, po after 90 mins by LC-MS/MS analysis; type: ADME, organism-based, Cerebrospinal fluid; conditions: read-out: Drug uptake; how it was run: as §1
[7] = Unbound fraction in rat plasma at 1 uM by LC-MS/MS based equilibrium dialysis; type: ADME, cell-free
How it was run: (§2)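 Rat plasma or brain homogenate (1:6 in 0.1 M PBS pH 7.2) spiked to 1.0 µM, in triplicate. Rapid equilibrium dialysis (MWCO 8000) against PBS, shaken at 37 °C for 6 h. Matrix-matched samples quantified by LC-MS/MS. fu = receiver/donor concentration; brain value corrected for homogenate dilution.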

[8] = Unbound fraction in rat brain homogenate at 1 uM by LC-MS/MS based equilibrium dialysis; type: ADME, tissue-based; how it was run: as §2
[9] = Free drug level in rat brain homogenate at 1 uM by LC-MS/MS based equilibrium dialysis; type: ADME, tissue-based
[10] = Ratio of free drug level in rat brain homogenate at 1 uM to IC50 for inhibition of GlyT1 in primary rat cortical neurons; type: tissue-based
[11] = system: Rattus norvegicus; experiment: In vivo inhibition of GlyT1 in Sprague-Dawley rat assessed as CSF glycine levels at 10 mg/kg, po administered as single dose measured after 90 mins by LC-MS/MS analysis relative to control; type: functional
How it was run: (§3)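 Male Sprague-Dawley rats (300−400 g, n = 5), fed ad libitum, dosed orally at 10 mg/kg (10 mL/kg) in NMP/PEG400/water (10:50:40), with a vehicle group (n = 5) in each study. CSF (~100 µL) taken under anaesthesia at 90 min. Glycine derivatised with Marfey's reagent, 13C2-15N-glycine internal standard, LC-MS/MS in negative ion mode. Expressed as % of vehicle; 1-way ANOVA.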

[12] = system: Rattus norvegicus; experiment: In vivo inhibition of GlyT1 in Sprague-Dawley rat assessed as increase in CSF glycine levels at 10 mg/kg, po administered as single dose measured after 90 mins by LC-MS/MS analysis relative to control; type: functional; parameters: scale not given: the % may be the effect or the level left; how it was run: as §3

Row | IC50 [1] | microsomal CLint at 1 µM [2] | Papp B→A at 1 h, 5 µM [3] | concentration at […] [4] | concentration at […] [5] | concentration at […] [6] | fraction unbound at 1 µM [7] | fraction unbound at 1 µM [8] | Drug uptake(free) [9] | Ratio [10] | SMILES | Activity [11] | Activity [12]
1 | 28 nM | 5.3 µL/min/mg | 58.9 ×10⁻⁶ cm/s | 2140 nM | 605 nM | 26 nM | 0.047 | 0.017 | 10.3 nM | 0.37 | CS(=O)(=O)c1ccc(OCC2CC2)c(C(=O)N2Cc3cn(-c4ccccc4F)nc3C2)c1 | 7.6 µM | 110%
2 | 108 nM | 451 µL/min/mg | 61.7 ×10⁻⁶ cm/s |  |  |  |  |  |  |  | C[C@H](Oc1ccc(C#N)cc1C(=O)N1Cc2cn(-c3ccccc3F)nc2C1)C(F)(F)F |  | 
